Mdm2 MdmX PPI = inhibitors of human Mdm2-MdmX association, primary screen, cell-based, luminescence, split luciferase, SaOS-2, uHTS; Protein Mdm4 (Homo sapiens) + E3 ubiquitin-protein ligase Mdm2 (Homo sapiens), …; SaOS-2 split-luciferase Mdm2/MdmX complementation; inhibition, % at 8 µM; 330,000 tested, 3% active;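 active means inhibition of at least 50% at 8 µM in the primary screen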
Target sequence (O15151 whole entry, looked up): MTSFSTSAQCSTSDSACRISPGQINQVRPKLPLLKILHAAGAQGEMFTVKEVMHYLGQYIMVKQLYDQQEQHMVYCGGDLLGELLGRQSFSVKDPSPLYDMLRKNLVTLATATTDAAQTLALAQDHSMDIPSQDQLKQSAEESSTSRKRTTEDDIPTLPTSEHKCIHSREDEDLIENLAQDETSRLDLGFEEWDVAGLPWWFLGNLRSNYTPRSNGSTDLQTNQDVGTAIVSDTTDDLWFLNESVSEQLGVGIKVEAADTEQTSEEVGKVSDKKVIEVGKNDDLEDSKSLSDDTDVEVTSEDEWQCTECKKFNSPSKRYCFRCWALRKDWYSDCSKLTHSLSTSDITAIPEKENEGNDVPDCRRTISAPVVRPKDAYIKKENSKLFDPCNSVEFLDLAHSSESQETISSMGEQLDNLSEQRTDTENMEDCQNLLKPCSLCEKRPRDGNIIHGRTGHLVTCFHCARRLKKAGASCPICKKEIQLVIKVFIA
Target sequence (Q00987 whole entry, looked up): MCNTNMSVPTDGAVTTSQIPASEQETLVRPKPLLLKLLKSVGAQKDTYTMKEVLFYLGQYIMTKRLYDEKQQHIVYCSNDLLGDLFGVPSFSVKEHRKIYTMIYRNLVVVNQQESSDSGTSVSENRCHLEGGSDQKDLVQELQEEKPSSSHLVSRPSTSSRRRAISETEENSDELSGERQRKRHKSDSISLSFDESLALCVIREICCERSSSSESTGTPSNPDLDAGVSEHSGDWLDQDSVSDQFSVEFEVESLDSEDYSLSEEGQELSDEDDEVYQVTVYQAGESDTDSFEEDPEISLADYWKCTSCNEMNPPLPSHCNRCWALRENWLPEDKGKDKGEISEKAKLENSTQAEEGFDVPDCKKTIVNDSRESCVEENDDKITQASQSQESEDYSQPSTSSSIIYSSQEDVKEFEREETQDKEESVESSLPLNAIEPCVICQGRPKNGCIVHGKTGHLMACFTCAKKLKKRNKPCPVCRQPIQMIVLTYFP
Apaf1 inhib = inhibitors of human Apaf-1 apoptosome, primary screen, biochemical, DEVD-Rh110 fluorescence, uHTS; AID 489030, 2010; inhibition, % at 20 µM; Apoptotic protease-activating factor 1 (Homo sapiens), O14727; 330,000 tested, 0.71% active; reconstituted apoptosome caspase-3 activity; active means inhibition of at least 40% at 20 µM;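 further: plate controls were DMSO wells for no effect and DEVD-CHO caspase inhibitor wells for full effect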
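Material: cell-free apoptosome with Apaf-1, procaspase-3 and caspase-9; Buffer or medium: Hepes pH 7.5 with detergent and BSA; Reagent: cytochrome c trigger plus (Z-DEVD)2-Rh110 caspase-3 substrate; Times: compound with Apaf-1, dATP, procaspase-3 30 min, then 50 min reaction, room temperature; Technique: Rh110 fluorescence intensity.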
CHOP UPR activ = activators of apoptotic CHOP UPR arm, primary screen, cell-based, CHO-CHOP luciferase reporter, luminescence, uHTS | UPR activation; percent of tunicamycin response over DMSO baseline | activation, % at 10 µM | 330,000 tested, 0.34% active | AID 449763, 2010;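 active means at 10 µM dose, activation of 40% or more, normalized to positive control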;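 further: 100% = tunicamycin at 10 µg/mL and 0% = DMSO alone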
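System: CHO CHOP reporter cells. Amount: 500 cells per well. Buffer or medium: F12 medium, 10% FBS. Compound dosing: one dose, 10 µM in 0.5% DMSO. Incubation: 6 h compound exposure at 37 °C after overnight seeding. Technique: Steady-Glo luciferase luminescence. Benchmarks: tunicamycin and DMSO controls.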
UBC13 inh = UBC13 polyubiquitin chain formation inhibitors, primary screen, biochemical, TR-FRET, uHTS | Ubiquitin-conjugating enzyme E2 N (Homo sapiens), P61088 | inhibition, % at 20 µM | 330,000 tested, 0.47% active | AID 485273, 2010; in the data active means inhibition above about 45%, passing the limit was not always enough
UPR XBP1 act = activators of adaptive XBP1 UPR arm, primary screen, cell-based, CHO-XBP1 luciferase reporter, luminescence, uHTS. IRE1-XBP1 UPR activation; percent of tunicamycin response, DMSO as zero. activation, % at 20 µM. 330,000 tested, 0.33% active;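 active means versus positive control, 20 µM dose yields 30% or more activation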;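 further: 100% = tunicamycin at 10 µg/mL and 0% = DMSO only wells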
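Material: IRE1-XBP1 luciferase reporter CHO line / Quantity: one thousand reporter cells per well / Buffer or medium: F12 with 10% serum / Compound: 20 µM single concentration, DMSO 1% / Times: 6 h treatment, 37 °C / Detection: Steady-Glo luciferase glow luminescence, 10 min after reagent addition / Benchmarks: tunicamycin high, DMSO low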
Mdm2-MdmX conf = Mdm2-MdmX complex disruptors, retested hits, confirmation, luminescence, single concentration | shares compounds with Mdm2 MdmX PPI | Mdm2-MdmX binding, luminescent assay | inhibition, % at 8 µM | 10,000 tested, 55% active | AID 489028, 2010; in the data active means inhibition above about 40%
Full FLuc ctr = full-length luciferase signal inhibition, confirmation, counter-screen for Mdm2/MdmX interaction inhibitor project, cell-based, single concentration, SaOS-2; shares compounds with Mdm2 MdmX PPI; SaOS-2 full-length luciferase counterscreen, luminescence; inhibition, % at 8 µM; 6,200 tested, 77% active; AID 504607, 2011;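 active means mean inhibition at 8 µM reaching about 37%, which flags the compound as non-specific, limit read from the data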;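 further: p53-null SaOS-2 cells with luciferase driven by a doxycycline-inducible promoter; compound on cells about two nights before reading with doxycycline added after day one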
An asterisk follows results filed as active. Sampled rows, rich in hits. Any-hit rate of the full collection: about 4.1%.

`Cc1nn(-c2ccccc2)c(N2CCCC2)c1/C=N/NC(=O)c1cc(-c2ccccc2)nc2ccccc12` gave Mdm2 MdmX PPI 57*, Apaf1 inhib 22, CHOP UPR activ 4, UBC13 inh -27, UPR XBP1 act 0, Mdm2-MdmX conf 47* and Full FLuc ctr 68*.
Screening Cc1cccn2c(CN(C)CCC3CCCCO3)c(C(=O)N3CCCCC3)nc12 (configuration not stated) returned Mdm2 MdmX PPI -2, Apaf1 inhib -3, CHOP UPR activ -3, UBC13 inh 2 and UPR XBP1 act 2.
For Nc1ccc2c(c1)OC1(CCCC1)O2 the results were Mdm2 MdmX PPI 70*, Apaf1 inhib 13, CHOP UPR activ -4, UBC13 inh -12, UPR XBP1 act -3, Mdm2-MdmX conf 80* and Full FLuc ctr 37*.
Screening Cc1cc(C)cc(NC(=O)CCc2nc3sc4c(c3c(=O)[nH]2)CCCC4)c1 returned Mdm2 MdmX PPI 82*, Apaf1 inhib 4, CHOP UPR activ 0, UBC13 inh 1, UPR XBP1 act -3, Mdm2-MdmX conf 94* and Full FLuc ctr 96*.
`O=C(N/N=C/c1cc([N+](=O)[O-])ccc1N1CCNCC1)c1ccc([N+](=O)[O-])cc1` gave Mdm2 MdmX PPI 101*, Apaf1 inhib 18, CHOP UPR activ -2, UBC13 inh 16, UPR XBP1 act 0, Mdm2-MdmX conf 41* and Full FLuc ctr 32.
Screening Cc1nc([N+](=O)[O-])c(Sc2nc3ccccc3n2C)n1Cc1ccccc1 returned Mdm2 MdmX PPI 51*, Apaf1 inhib -5, CHOP UPR activ 26, UBC13 inh -9, UPR XBP1 act -6 and Mdm2-MdmX conf 27.
For COc1ccc2cc3c(N)nn(C(=O)Cc4c[nH]c5ccccc45)c3nc2c1 the results were Mdm2 MdmX PPI 93*, Apaf1 inhib -2, CHOP UPR activ -4, UBC13 inh -2, UPR XBP1 act -3, Mdm2-MdmX conf 98* and Full FLuc ctr 52*.
`Cc1cc(=O)[nH]c2ccccc12` gave Mdm2 MdmX PPI -4, Apaf1 inhib -4, CHOP UPR activ 0, UBC13 inh -4 and UPR XBP1 act 0.
COc1ccc(NC(=O)CCCn2cc([N+](=O)[O-])cn2)cc1 was read as Mdm2 MdmX PPI 14, Apaf1 inhib -2, CHOP UPR activ 0, UBC13 inh 8 and UPR XBP1 act -3.
CC(=O)NC1=NN(C(C)=O)C(C)(c2cccs2)S1 (configuration not stated) was read as Mdm2 MdmX PPI 55*, Apaf1 inhib 6, CHOP UPR activ -1, UBC13 inh -2, UPR XBP1 act -2, Mdm2-MdmX conf 42* and Full FLuc ctr 52*.
`COc1cc(/C(C)=N/NC(=O)c2nnn(-c3nonc3N)c2-c2cccs2)ccc1O` gave Mdm2 MdmX PPI 69*, Apaf1 inhib 8, CHOP UPR activ 1, UBC13 inh -1, UPR XBP1 act -5 and Mdm2-MdmX conf 6.
For N#C/C(=C/c1cccc(O)c1)C(=O)NCc1ccc(Cl)cc1 the results were Mdm2 MdmX PPI 17, Apaf1 inhib 17, CHOP UPR activ 4, UBC13 inh 2 and UPR XBP1 act -4.
COc1ccc(CCNC(=O)[C@H](C)NC(=O)N2CCn3c2nc2ccccc23)cc1OC was read as Mdm2 MdmX PPI -3, Apaf1 inhib -8, CHOP UPR activ 0, UBC13 inh 0 and UPR XBP1 act -3.
`NC(=O)NC1NC(=O)NC1=O` (configuration not stated) gave Mdm2 MdmX PPI 17, Apaf1 inhib 6, CHOP UPR activ 1, UBC13 inh -4 and UPR XBP1 act -2.
`CCOC(=O)C1CCN(C(=O)c2c(C)oc3c2C(=O)c2ccccc2C3=O)CC1` gave Mdm2 MdmX PPI 58*, Apaf1 inhib 48*, CHOP UPR activ -1, UBC13 inh -40, UPR XBP1 act 0, Mdm2-MdmX conf 45* and Full FLuc ctr 67*.
Screening CS(=O)(=O)c1ncc(Cl)c(C(=O)Nc2ccc(OC(F)F)cc2)n1 returned Mdm2 MdmX PPI 92*, Apaf1 inhib -14, CHOP UPR activ -11, UBC13 inh 38, UPR XBP1 act -13, Mdm2-MdmX conf 100* and Full FLuc ctr 52*.
Cc1cc(C(F)(F)F)nc2c(Cl)c(C(C)(C)C)nn12 was read as Mdm2 MdmX PPI 16, Apaf1 inhib -8, CHOP UPR activ 2, UBC13 inh 3 and UPR XBP1 act -1.
`CCOc1ccc2nc(C)cc(Nc3ccc4c(c3)OCCO4)c2c1` gave Mdm2 MdmX PPI 50, Apaf1 inhib -3, CHOP UPR activ 0, UBC13 inh 15 and UPR XBP1 act -1.
For Cc1cc(NC(=O)c2cc(-c3ccccn3)nc3c(Cl)cccc23)no1 the results were Mdm2 MdmX PPI 23, Apaf1 inhib 7, CHOP UPR activ 0, UBC13 inh -6 and UPR XBP1 act 11.
Cc1ccc2nc(N=C(N)N)nc(C)c2c1 was read as Mdm2 MdmX PPI 51*, Apaf1 inhib -10, CHOP UPR activ -1, UBC13 inh -9, UPR XBP1 act -3, Mdm2-MdmX conf 44* and Full FLuc ctr 102*.
For Cc1ccc(/C=C2/NC(=O)N(Cc3ccccc3)C2=O)o1 the results were Mdm2 MdmX PPI 8, Apaf1 inhib 9, CHOP UPR activ 9, UBC13 inh -14 and UPR XBP1 act -1.
`Cc1ccccc1COc1cccc(/C=N/NC(=O)c2nnn(-c3nonc3N)c2C)c1` gave Mdm2 MdmX PPI 51*, Apaf1 inhib 2, CHOP UPR activ 8, UBC13 inh -12, UPR XBP1 act 4, Mdm2-MdmX conf 40 and Full FLuc ctr 87*.

Source: PubChem BioAssay (Sanford-Burnham Center for Chemical Genomics)
